Dynein transport: inhibitors of GR-EGFP nuclear translocation, primary screen, dynein cargo transport inhibitor project, imaging, high-content, 3617.4 mouse cells | test concentration mostly 20 µM; stimulated with dexamethasone, 1 µM; hits give low values | hit rate 0.47% among 220,000 | AID 1381, 2008 | z-score, hits read low;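 active means plate z-score of nuclear minus cytoplasmic receptor signal below a set negative limit, without overly bright fluorescence or cell loss, cut at about -3.5 in these data, passing the limit was not always enough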;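 further: z-score of nuclear minus cytoplasmic ring GR-EGFP intensity difference per well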
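Schedule: 48 h induction, then 1 h compound, then 30 min agonist, 37 °C. Buffer or medium: tetracycline-free induction medium containing charcoal-stripped FBS. Reagent: 1.0 µM final dexamethasone stimulus. Evaluation: nuclear versus cytoplasmic GR-EGFP signal, averaged per well. Signal: high-content fluorescence imaging after fixation.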
L major viab: Leishmania major promastigote growth inhibition, primary screen; Leishmania major promastigotes, resazurin fluorescence viability; inhibition, % at 10 µM; hit rate 9% among 200,000; in the data active means inhibition above about 50%;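 further: promastigotes grown with compound for 44 hours at 28 °C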
UPR CHOP act: activators of apoptotic CHOP UPR arm, primary screen, cell-based, CHO-CHOP luciferase reporter, luminescence, uHTS; AID 449763, 2010; UPR activation; percent of tunicamycin response over DMSO baseline; hit rate 0.34% among 330,000; activation, % at 10 µM;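 active means at 10 µM dose, activation of 40% or more, normalized to positive control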;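 further: 100% = tunicamycin at 10 µg/mL and 0% = DMSO alone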
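Test system: CHO CHOP reporter cells. Input: 500 CHO-CHOP cells per well. Medium: F12 with 10% FBS. Technique: luciferase luminescence. Measure: percent activation relative to tunicamycin control. Dosing: 10 µM compound, 0.5% DMSO. Timing: 16-18 h cell attachment, then 6 h compound exposure, 37 °C.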
T cruzi inh: inhibitors of intracellular T. cruzi growth, primary screen, luminescence, NIH3T3 host cells; T. cruzi beta-gal in NIH3T3, 90 h; inhibition, % (no concentration beside the values); hit rate 1.4% among 300,000;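 active means mean inhibition across valid replicates above about 55%, limit read from the data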;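 further: signal also drops with host cell toxicity which is not excluded here; 0% = plate median of DMSO wells and 100% = zero luminescence signal; higher percent means less beta-gal luminescence so fewer parasites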
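Assay system: NIH/3T3 fibroblasts plus reporter T. cruzi. Amount: NIH/3T3 cells, 5,000 per well. Buffer or medium: DMEM, 2% fetal bovine serum. Doses: compound pinned at 50 nL/well, DMSO. Schedule: ≥90 h infection period, 3 h prior cell attachment. Signal: luminescent β-galactosidase signal after 60 min lysis. Read-out: parasite load inhibition, %.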
XBP1 UPR activ: activators of adaptive XBP1 UPR arm, primary screen, cell-based, CHO-XBP1 luciferase reporter, luminescence, uHTS | IRE1-XBP1 UPR activation; percent of tunicamycin response, DMSO as zero | activation, % at 20 µM | hit rate 0.33% among 330,000;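 active means versus positive control, 20 µM dose yields 30% or more activation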;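 further: 100% = tunicamycin at 10 µg/mL and 0% = DMSO only wells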
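Material: CHO cell line with stable XBP1 luciferase reporter; schedule: 16-18 h cell attachment at 37 °C, then 6 h compound exposure; signal: glow luminescence from Steady-Glo reagent; medium: serum-containing F12 medium, 10% FBS; benchmarks: tunicamycin 10 µg/mL and vehicle-only wells; read-out: percent activation relative to tunicamycin reference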
CHOP inhibitor: inhibitors of CHOP promoter induction, primary screen, cell-based, unfolded protein response, luciferase reporter. AID 2732, 2010. hit rate 3.8% among 220,000. inhibition, % at 10 µM. CHO-K1 CHOP-promoter luciferase, tunicamycin-induced, 15-18 h;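 active means compounds that reduced the stress-induced luciferase reporter signal by more than about 70% of percent inhibition, limit read from the data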;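 further: 0% = tunicamycin plus vehicle and 100% = wells without tunicamycin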
Active calls of the source: *; nt = no result shown. This excerpt belongs to a sample that is enriched for hits.

SMILES	Dynein transport	L major viab	UPR CHOP act	T cruzi inh	XBP1 UPR activ	CHOP inhibitor
C/C(=N/NC(=O)COc1cc(C)ccc1C(C)C)C(=O)O	0.0653	-7.3	0.4	-18.9	0.1	16.4
Cc1ccc(NC(=O)c2ccc(NCCCN3CCC(C)CC3)c([N+](=O)[O-])c2)cc1F	-1.28	84.0*	1.4	-0.5	-1.0	59.2
Cc1cc(C(=O)N/N=C/c2cc([N+](=O)[O-])ccc2O)c2ccccc2n1	-0.299	30.7	-0.6	-24.3	-0.8	71.4*
Cc1cc(/C=C(\C#N)C(=O)Nc2ccc(Cl)cc2)c(C)n1-c1ccc(N2CCOCC2)c([N+](=O)[O-])c1	-0.293	100.1*	-1.1	41.1	-0.1	13.6
Cn1cnnc1SCCCN1C(=O)c2cccc3cccc(c23)C1=O	-0.757	8.2	-0.1	15.5	-1.2	10.0
O=C(CN1C(=O)NC2(CCCC2)C1=O)NCCc1ccc(F)cc1	nt	nt	-0.8	nt	-0.7	nt
COCCn1c(SCC(=O)Nc2ccc(F)cc2)nc2c(oc3ccccc32)c1=O	0.615	-1.3	-1.3	9.7	1.4	84.3*
Cc1cccc(NC(=O)Nc2cccc(C#N)c2)n1	-0.156	-2.4	5.8	11.8	0.7	31.7
O=C(/C=C\c1ccccc1)Oc1cccc2cccnc12	0.247	97.7*	-0.4	14.8	3.3	40.2
Cc1cc(NC(=O)CCCN2C(=O)/C(=C/c3cccs3)SC2=S)no1	-0.409	-5.7	-2.5	1.5	6.3	76.3*
CCCCOc1ccc(/C=C/C2=CC(C)(C)NC(=S)N2)cc1OCC	-1.88	20.2	4.8	70.2*	12.8	-9.6
CCN(CC(=O)Nc1c(F)cccc1F)C(=O)CN(C)S(=O)(=O)c1ccc(F)cc1	nt	nt	1.8	-11.9	0.1	nt
CCCn1c(=N)n(CC(=O)C(C)(C)C)c2ccccc21	1.1	81.0*	-2.3	6.7	-0.4	14.2
CC(C)(C)C(=O)Nc1c2c(nn1-c1ccccc1)CSC2	nt	nt	-0.8	5.7	-5.4	nt
Cc1nc2ccccc2c2c(N)c3ccccc3n12	-0.66	51.0*	0.0	14.2	5.0	5.3
CCN1C(=O)[C@H]2[C@@H](c3ccc(-c4ccc(OC)cc4)cc3)N3CCCC[C@@]3(C(=O)OC)[C@H]2C1=O	nt	nt	2.4	-4.1	-0.1	nt
CC(=O)NC(C)c1cc(Cl)c2cccnc2c1O (configuration not stated)	nt	nt	-1.7	nt	-1.7	nt
O=C(CCNc1ccc(Cc2ccncc2)cc1)c1cccc([N+](=O)[O-])c1	-0.682	94.6*	0.9	25.3	-2.4	-14.9
CC1CC(CCN)(c2ccccc2)C(C)CN1C (configuration not stated)	-0.495	nt	3.6	-0.2	4.6	15.6
CN(C)CCCN(Cc1ccccc1)C(=S)NCc1ccccc1	0.364	85.8*	-0.4	-8.0	-0.4	-3.2
CC(N)(Cc1ccc(O)c(O)c1)C(=O)O (configuration not stated)	nt	nt	nt	nt	nt	-9.2
Cc1ccc(-c2csc(NS(=O)(=O)c3cccc(F)c3)n2)o1	nt	nt	-1.3	nt	-2.8	nt
Clc1nc(-c2ccccn2)nc2scc(-c3ccccc3)c12	-1.11	66.0*	-1.8	14.2	-0.2	35.1
CCN(CC)C(=O)c1c2c(nc3ccccc13)-c1ccccc1CC2	0.376	62.4*	-1.4	9.2	0.5	26.2
COc1ccc(N2CCN(C3CCCN(Cc4cccc(C(C)=O)c4)C3)CC2)cc1 (configuration not stated)	nt	nt	0.2	53.7	-1.8	nt
SMILES	Dynein transport	L major viab	UPR CHOP act	T cruzi inh	XBP1 UPR activ	CHOP inhibitor
O=C(/C=C/c1cccc(Br)c1)N1CCN(c2ccccn2)CC1	-0.201	0.0	2.3	-0.7	0.4	25.2
O=C(OCC(=O)c1ccc(Cl)s1)c1ccc(CO)cc1	nt	nt	3.5	-6.6	7.8	nt
COC(=O)C1=C(O)C(C(=O)OC)C(c2ccc(C)cc2)C(C#N)(C#N)C1c1ccc(C)cc1 (configuration not stated)	-0.237	61.2*	9.9	-17.4	6.5	42.2
C=CCC(C)(NCc1ccccc1)c1ccc(C)cc1 (configuration not stated)	-0.602	68.8*	-0.2	-3.6	2.3	75.2*
COC(=O)[C@@]1(Cc2ccc(F)cc2)[C@H]2c3cc(C(=O)N4CCCC4)n(CCc4ccc(O)c(O)c4)c3C[C@H]2CN1C(=O)c1ccccc1	0.146	100.1*	1.7	16.2	-1.4	36.6
Cc1ccc(-c2nnc3c(C(F)(F)F)nc4ccccc4n23)cc1	0.253	4.2	1.5	-1.3	7.2	5.1
Cc1ccc(S(=O)(=O)N2CCN(C3CCC(c4ccccc4)CC3)CC2)cc1 (configuration not stated)	-0.127	95.7*	-1.7	32.0	-2.8	58.1
O=C(Cc1csc(-c2ccccc2)n1)Nc1ccc(C(F)(F)F)cc1	-0.233	86.7*	0.2	-9.2	-1.0	82.6*
COc1ccccc1N(C)S(=O)(=O)c1ccc(C(=O)NC2=NCCS2)cc1	1.63	95.9*	1.6	-0.6	0.1	4.8
COc1cc(CNCCO)cc(Br)c1OCc1cccs1	-0.388	87.8*	-0.7	23.5	3.9	0.2
O=C(CC1SC(N2CCOCC2)=NC1=O)Nc1cccc(C(F)(F)F)c1 (configuration not stated)	nt	nt	0.7	nt	6.2	nt
CCCC(C(=O)NC1CCCC1)N(C(=O)c1snc(C(N)=O)c1N)c1ccc(F)cc1 (configuration not stated)	nt	nt	-1.5	10.2	-2.9	nt
Cc1cccc(C(=O)NCC(=O)OCC(=O)c2ccc(Cl)s2)c1	nt	nt	-0.3	-1.7	0.2	nt
COc1ccccc1CCNC(=O)CSc1nc(=O)[nH]c2c1CCC2	nt	nt	-0.1	-6.7	-3.6	nt
CCOc1ccc(NC(=O)CCCc2cc(-c3ccc(OCC)cc3)on2)cc1	0.66	-4.6	-4.3	8.1	-3.6	82.6*
COc1cc(/C=N/n2cnnc2)ccc1OCc1ccc(C)cc1	2.8	96.2*	4.2	46.5	0.3	11.9
N#Cc1ccc(S(=O)(=O)N2CCC(C(=O)Nc3cccc(C(=O)NC4CC4)c3)CC2)cc1	nt	nt	-0.8	nt	-2.0	nt
CCOC(=O)[C@H]1[C@H]2COc3ccc(Cl)cc3[C@@H]2N2C(=O)[C@@H](C)NC(=O)[C@@]12C	nt	nt	0.8	nt	-1.4	nt
N#CCn1c(CN2CCCC2)nc2ccccc2c1=O	nt	nt	-1.3	-1.9	0.4	nt
COc1cc(OC)c(C(=O)N(CCc2ccccc2)Cc2ccccc2)cc1OC	nt	nt	0.5	6.1	-6.7	nt
Cc1nn(Cc2ccc(Cl)cc2Cl)c(C)c1NC(=O)c1sc2ccccc2c1Cl	0.237	-3.7	-0.9	28.8	-1.0	34.6
Cc1ccccc1NC(=S)N(Cc1cccnc1)Cc1ccccc1Cl	2.92	92.5*	-0.4	76.0*	-3.1	38.2
O=[N+]([O-])c1ccccc1/C=N/Nc1nc(N2CCCC2)nc(N2CCCC2)n1	-1.29	1.1	-1.7	9.9	-1.4	75.1*
Cc1nnc(NC(=O)CSc2nnc3ncccn23)s1	nt	nt	0.2	-10.8	-1.4	nt
